Data from ChEMBL document CHEMBL1157200, “Carboxymethylated pyridoindole antioxidants as aldose reductase inhibitors: Synthesis, activity, partitioning, and molecular modeling” (Bioorg Med Chem, 2008).

What was measured:
[1] = biological target: T1, Aldo-keto reductase family 1 member B1 (Rattus norvegicus, UniProt P07943); test: Inhibition of Wistar rat lens aldose reductase 2
Method in brief: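 Lens ALR2 partially purified from male Wistar rats (8–9 weeks). Reaction: 4.67 mM D,L-glyceraldehyde, 0.11 mM NADPH, 0.067 M phosphate pH 6.2; started with substrate, NADPH loss at 340 nm read 4 min after 1 min lag at 30 °C. Blank lacks substrate and includes inhibitor. IC50 from semilog curves, ≥4 concentrations giving 25–75% inhibition.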

[2] = Lipophilicity in 1-octanol/phosphate buffer at pH 7.4 assessed as distribution ratio by shake flask method; format: physicochemical; conditions: octanol/water
Method in brief: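 Shake-flask method at room temperature with mutually saturated phases: compound 100 µM final in 0.1 M phosphate buffer pH 7.4 containing 0.15 M KCl, shaken with 1-octanol for 3 h. Phases separated by 1 h centrifugation; both measured by UV spectrophotometry. D is organic/aqueous total concentration; mean ± SD of ≥3 experiments.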

[3] = Antioxidant activity assessed as inhibition of AAPH-induced peroxidation of DOPC liposome after 80 mins by thiocyanate method; format: functional
Method in brief: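 DOPC unilamellar liposomes (0.8 mM final) in 20 mM phosphate buffer pH 7.4 with AAPH initiator (10 mM final) and varying test concentrations at 50 °C. Aliquots extracted with ice-cold CHCl3/MeOH (2:1) containing BHT; lipid hydroperoxides measured by thiocyanate method, absorbance at 500 nm. IC50 taken at 80 min.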

[4] = Inhibition of Wistar rat kidney aldose reductase 1
Method in brief: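 ALR1 partially purified from male Wistar rat kidney by ammonium sulfate fractionation and DEAE treatment. NADPH consumption followed at 340 nm with 20 mM D-glucuronate and 0.12 mM NADPH in 0.1 M phosphate pH 7.2 at 37 °C; inhibitor also in blank. IC50 from linear part of semilog curves, ≥4 concentrations spanning 25–75% inhibition.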

[5] = biological target: T1, Aldo-keto reductase family 1 member B1; test: Inhibition of Wistar rat lens aldose reductase 2 using D,L-glyceraldehyde as substrate
Method in brief: (§1)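 Kinetic mode of rat lens ALR2 inhibition from double-reciprocal plots of initial velocity, with D,L-glyceraldehyde or NADPH concentration varied, with or without inhibitor (e.g. 20 µM); NADPH consumption read at 340 nm. Kinetic parameters given as mean ± SD of at least three experiments.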

[6] = biological target: T1, Aldo-keto reductase family 1 member B1; test: Inhibition of Wistar rat lens aldose reductase 2 using NADPH as substrate; method in brief: as §1
[7] = Dissociation constant, acidic pKa of compound; format: physicochemical
Method in brief: (§2)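 Potentiometric titration with glass/saturated calomel electrodes: compound about 2 mM in water, acidified with 0.1 M HCl to pH about 1.8, titrated with 0.1 M NaOH at 22 °C ± 1 °C, ionic strength held at 0.1 M with KCl.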

[8] = Dissociation constant, basic pKa of compound; format: physicochemical; method in brief: as §2

IC50 [1] [µM]	D [2]	IC50 [3] [µM]	IC50 [4] [µM]	Ki [5] [µM]	Ki [6] [µM]	pKa [7]	pKa [8]	Structure (SMILES)
0.005								O=C(O)Cc1nn(Cc2nc3cc(C(F)(F)F)ccc3s2)c(=O)c2ccccc12 [ZOPOLRESTAT]
			56.1					CCCC(CCC)C(=O)O [VALPROIC ACID]
54	0.13		3080					CN1CCc2[nH]c3ccc(CC(=O)[O-])cc3c2C1.[K+]
266	0.2	75.6	> 3000					O=C([O-])Cc1ccc2c(c1)[C@@H]1CN(Cc3ccccc3)CC[C@@H]1N2.[Na+] (racemic)
		93.5						Cc1c(C)c2c(c(C)c1O)CCC(C)(C(=O)O)O2 (stereo not given) [TROLOX]
> 1000	6	72.7						Cc1ccc2[nH]c3c(c2c1)CN(C)CC3 [DEHYDROSTOBADINE]
16.7	0.51		603	17.7	10.5			O=C([O-])Cc1ccc2[nH]c3c(c2c1)CN(CCc1ccccc1)CC3.[K+]
18.2	0.35		328	17.9	11	4.34	8.65	O=C([O-])Cc1ccc2[nH]c3c(c2c1)CN(Cc1ccccc1)CC3.[K+]

Structure (SMILES)	IC50 [1] [µM]	D [2]	IC50 [3] [µM]	IC50 [4] [µM]	Ki [5] [µM]	Ki [6] [µM]	pKa [7]	pKa [8]
Cc1ccc2c(c1)[C@H]1CN(C)CC[C@H]1N2 [STOBADINE]	> 1000	2.5	25.3					
CN1CC[C@@H]2Nc3ccc(CC(=O)[O-])cc3[C@@H]2C1.[K+] (racemic)	381	< 0.1						
